T cruzi inh: T. cruzi replication inhibition | T. cruzi beta-gal in NIH3T3, luminescence, 90 h | hit rate 1.4% among 300,000 | AID 1885 | inhibition, % (test concentration not listed);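 active means mean inhibition across valid replicates above about 55%, limit read from the data; inconclusive means mean below that limit but half or more replicates reach it; inactive means mean below it, under half of replicates reach it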;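 further: signal also drops with host cell toxicity which is not excluded here; 0% = plate median of DMSO wells and 100% = zero luminescence signal; higher percent means less beta-gal luminescence so fewer parasites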
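compound dosing = single 50 nL compound addition per well in DMSO | material = NIH/3T3 host cells with β-galactosidase reporter T. cruzi | input = 5,000 host fibroblasts per well | timing = ≥90 h infection period, 3 h prior cell attachment | read-out basis = percent inhibition of parasite-derived β-gal signal | detection = GalScreen β-gal luminescence, detergent lysis, 60 min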
HSF1 activator: increases HSF-1 driven luciferase reporter signal; activation, % at 9 µM; NIH3T3-HGL HSF-1 luciferase reporter, MG132, 8 h; 100% = twice DMSO control signal; hit rate 1.7% among 300,000;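 active means mean replicate activation of at least 50% with a set share of replicates each reaching 50%; inconclusive means only one of those two conditions met; inactive means mean below 50% and too few replicates reaching it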;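 further: 0% = median of the neutral control wells and 100% = twice that signal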
HIF act: HIF pathway transcriptional activation | U2OS HRE-luciferase reporter, luminescence; normalized: DMSO 0%, desferrioxamine 100% | activation, % at 7.5 µM (by protocol) | hit rate 0.32% among 300,000 | AID 1910;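 active means mean activation of at least 10% of the iron chelator positive control signal, with at least half of replicates also reaching 10%; inconclusive means mean and replicate majority disagree about reaching 10%; inactive means mean and most replicates under 10%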
Calb FLC: affects C. albicans growth with fluconazole | C. albicans CaCi-2 + fluconazole, Alamar Blue growth, 48 h | growth inhibition, % (no concentration beside the values) | hit rate 0.57% among 300,000;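 active means growth inhibition above about 58% in most replicates, limit read from the data, passing the limit was not always enough; inconclusive means exactly half the replicates above a set limit; inactive means most replicates below a set limit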;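 further: all wells also contain fluconazole at 8 µg/ml as a sub-toxic cotreatment; 0% = median of DMSO wells and 100% = median of geldanamycin control wells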
HSF1 inh: HSF1 inhibition. activity change, negative = inhibition, % at 7.5 µM (by protocol). NIH3T3-HGL HSE-luciferase, MG132-induced, luminescence 8 h; active compounds read low. hit rate 0.77% among 300,000. AID 2098;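 active means more than half of replicate wells show activity change below -50%, luminescence cut by over half; inconclusive means some wells, but at most half, below -50%; inactive means no replicate well below -50%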;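 further: luciferase reports HSF-1 transcriptional activity via heat shock element; 0% = median of DMSO wells and -100% = zero luminescence signal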
The depositor's hits bear a star; ? = inconclusive; nt = no result shown. The list is not random: actives were taken first. Their share in the collection is about 4.4%.

SMILES	T cruzi inh	HSF1 activator	HIF act	Calb FLC	HSF1 inh
CSc1ccccc1C(=O)C1CCCN(Cc2cnn(-c3ccccc3)c2)C1 (stereo not given)	74.2*	-30.3	-0.6	-12.5	-13.3
COc1cccc(-c2cc3nc4c(c(NCC(C)(C)CN(C)C)n3n2)CCCC4)c1	60.8*	-55.9	2.4	-2.7	?
O=[N+]([O-])c1ccc(Cl)c(-c2ccc(/C=N/c3c(-c4ccco4)nc4ccccn34)o2)c1	-11.5	9.1	0.3	-2.4	1.9
Cc1ccc(C)c(N=Nc2ccc(O)c3ncccc23)c1	31.2	-26.6	2.5	107.9*	-12.9
O=C(/C=C/Nc1ccc(F)c(Cl)c1)c1ccccc1	22.8	17.4	4.5	-37.4	19.4
CC(C)CC(=O)/C=C/n1c(=S)oc2ccccc21	-2.9	42.0	-1.2	42.8	40.3
CCc1ccccc1NC(=O)NC1CC2CCC(C1)N2Cc1cccs1 (stereo not given)	-8.9	9.7	0.1	-11.4	-1.9
O=C(CC(=O)c1cccc([N+](=O)[O-])c1)Nc1ccccc1Cl	-23.2	2.2	-0.1	103.1*	1.5
Cc1cccc(N=Nc2ccc(O)c3ncccc23)c1	50.7	240.8*	2.4	-0.6	230.3
Nc1cnn(Cc2ccccc2F)c1	10.5	24.5	-0.5	18.2	15.8
COc1cc2c(cc1OC)C(c1ccc(Br)cc1)NC(=O)C2 (stereo not given)	-1.9	49.6	-1.7	26.5	26.7
COc1ccc(NC(=O)c2ccc([N+](=O)[O-])cc2[N+](=O)[O-])c(OC)c1	61.2*	5.6	-2.9	43.5	-0.2
c1ccc(-c2nnc(CN3CCCc4ccccc43)o2)cc1	26.9	20.7	0.9	-2.5	-0.1
O=C(COC(=O)C1CCCC1)Nc1ncc(Cl)cc1Cl	-10.9	-12.4	-0.2	0.4	-7.5
O=S(=O)(Nc1cc(Sc2cccc3cccnc23)c(O)c2ccccc12)c1ccccc1	50.1	203.6*	1.1	-33.3	204.0
COc1ccc2[nH]c(C)cc(=O)c2c1	-7.5	-3.8	-0.1	?	-10.9
CC(CNC(=O)CCC(=O)N1CCOc2ccc(Cl)cc21)c1ccccc1 (stereo not given)	3.0	4.1	-0.2	14.9	4.2
Cc1cc(/C=N/NC(N)=S)c(C)n1-c1ccc(Cl)cc1	24.7	-21.6	-0.1	-31.6	-5.8
O=c1[nH]c2ccccc2nc1-c1ccc(Cl)cc1	-18.8	59.1*	2.6	0.1	23.7
c1ccc(N2CC3CCc4ccccc4C3=N2)cc1 (stereo not given)	11.9	57.4*	2.1	-19.1	22.7
CC(=O)NCCc1cc2ccc(C)c(C)c2[nH]c1=O	-7.2	22.2	0.1	-0.6	4.4
CCCOc1ccc(N2C(=O)CC(SC(=N)N3N=C(c4ccccc4)CC3c3ccccc3)C2=O)cc1 (stereo not given)	68.1*	38.3	-0.7	-0.5	10.5
CCc1nc2c(oc3ccccc32)c(=O)[nH]1	-9.8	22.3	0.8	10.1	13.5
CC(C)(C)C(=O)NC(=S)NNC(=O)C(c1ccccc1)c1ccccc1	40.0	-6.2	0.1	82.0*	-1.3
COc1ccc(Cl)cc1NC(=O)c1cc(-c2ccccc2O)n[nH]1	-1.7	30.2	-0.2	6.3	-3.6
SMILES	T cruzi inh	HSF1 activator	HIF act	Calb FLC	HSF1 inh
O=C1NC2(CCCCC2)C(=O)N1Cc1cccc(C(F)(F)F)c1	-10.1	-0.2	-1.4	-8.6	-6.0
CN(Cc1ccccc1)c1nc2c(c(=O)[nH]c(=O)n2C)n1Cc1ccccc1Cl	27.5	78.4*	-0.1	-4.5	29.0
Cc1ccc(Cl)cc1NC(=O)C1COc2ccccc2O1 (stereo not given)	1.9	-73.2	-0.1	-58.1	-63.6*
CCOC(=O)C1CCN(C(=O)c2cccc(S(=O)(=O)N(C)C3CCCCC3)c2)CC1	27.4	5.5	-0.4	-11.0	5.5
CCOc1ccc(NC(=O)c2c(N)n(C)c(=O)[nH]c2=O)cc1	-11.1	-28.1	5.0	-12.4	-22.4
O=C(OCCOc1ccccc1)c1n[nH]c2ccccc12	-16.5	66.9*	1.9	-0.6	34.5
COc1ccc(Br)cc1CNC(=O)C1CCCN(S(=O)(=O)N2CC(C)CC(C)C2)C1 (stereo not given)	0.9	11.0	-0.2	2.2	17.6
COc1ccc(-c2nnc(-c3ccc(C)cc3)o2)cc1	-11.1	53.4*	2.6	1.8	23.1
COc1ccc(-c2cc(C(=O)Nc3cc(OC)cc(C(=O)Nc4cccc(C(F)(F)F)c4)c3)[nH]n2)cc1	48.9	39.0	0.9	-1.4	26.1
CCc1ccc(CN2CCCC(CNC(=O)c3cc(OC)cc(OC)c3)C2)cc1 (stereo not given)	44.9	16.1	0.2	-11.9	4.9
COc1ccccc1NS(=O)(=O)c1cc(NC(=O)CN2C(=O)NC3(CCCC3)C2=O)ccc1C	0.1	4.4	0.0	9.2	0.6
COc1ccc(CCNC(=O)C2CCN(S(=O)(=O)c3ccc4nc5c(c(C(=O)O)c4c3)CCCC5)CC2)cc1OC	-6.3	-16.4	-0.1	-53.0	2.1
CN(C)CCCNc1ncc(C(F)(F)F)cc1Cl	63.2*	1.6	-0.3	-0.9	-0.5
O=C(O)CNc1nc(-c2ccccc2)nc2c1oc1ccccc12	5.8	-14.8	-0.2	0.5	-12.8
O=C(NC1CCCCC1)c1cc2cc(Br)ccc2o1	-0.2	68.3*	6.2	-4.6	48.6
Cc1ccc(NC(=O)CCN2CCCCC2)cc1	-10.0	-67.9	-3.0	-3.5	-63.4*
CC(=O)Nc1ccc(C(=O)N/N=C/c2ccccc2OC(=O)c2ccc(Cl)cc2)cc1	-5.6	14.3	0.0	-10.7	10.4
O=C(N/N=C/C=C\c1ccco1)c1ccccn1	0.2	61.8*	7.0	-6.1	32.7
CC(C)(C)NC(=O)CN(C(=O)C(=O)Nc1ccc2c(c1)OCCO2)C(C)(C)C	-10.7	8.7	0.1	-28.5	5.6
Cc1sc(NC(=O)Cc2ccc3c(c2)OCO3)nc1-c1ccc2c(c1)CCN2C(=O)c1ccc(F)cc1	18.6	-2.3	-0.1	-3.7	-2.2
Cc1cc(=O)oc2c3c(cc(OCC(=O)N[C@@H](CC(C)C)C(=O)O)c12)OC(C)(C)CC3	-7.4	-16.9	-0.4	3.0	-3.0
CN1CCN(C(=S)c2cn(Cc3cccc(F)c3)c3ccccc23)CC1	-10.4	18.1	-0.7	14.9	2.0
Oc1c(Br)cc(Br)cc1CNc1cccc2cccnc12	10.2	16.4	-14.8	81.0*	16.3
COc1ccccc1NC(=O)C(C)OC(=O)/C=C/c1ccc2ccccc2n1 (stereo not given)	-21.3	62.5*	2.0	15.4	20.3
COc1cccc(CN2CCCC(CNC(=O)c3ccc(F)cc3)C2)c1OC (stereo not given)	68.4*	8.2	0.2	0.2	-8.2
CN(C)S(=O)(=O)c1ccc(C(=O)OCCCN=C2NS(=O)(=O)c3ccccc32)cc1	-9.2	-73.4	nt	2.1	-66.5*
CSc1ccccc1NC(=O)COC(=O)CSc1ccc(C)cc1	-5.6	-8.8	-0.2	-1.5	-0.4
COC1C=CC=C(C)C(=O)NC2=CC(=O)C(N)=C(CC(C)CC(OC)C(O)C(C)C=C(C)C1OC(N)=O)C2=O (stereo not given)	nt	69.4*	nt	nt	69.4*
COc1cc(Nc2nc3ccccc3nc2NS(=O)(=O)c2ccc([N+](=O)[O-])cc2)cc(OC)c1OC	37.2	-39.0	0.0	nt	-31.1

Compound activity: PubChem BioAssay, Broad Institute
